The values that follow come from ChEMBL document CHEMBL4052644, “Synthesis of novel benzylidene analogues of betulinic acid as potent cytotoxic agents” (Eur J Med Chem, 2017).

Test [1] has as its system A549. The test is described as follows: Growth inhibition of human A549 cells at 10 uM after 48 hrs by SRB assay relative to control. In kind it is functional. The following applies: A549, 48 h, read-out: GI. Put shortly: (§1)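 Primary SRB screen of every compound at a single concentration of 10 µM. Growth inhibition is expressed relative to control.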
(The SRB assay estimates cell density from bound dye.)

Test [2] concerns PC-3. The test is described as follows: Growth inhibition of human PC3 cells at 10 uM after 48 hrs by SRB assay relative to control. In kind it is functional. As to conditions: PC-3, 48 h, read-out: GI. Summed up: as §1
The test system of test [3] is HCT-116. The test is described as follows: Growth inhibition of human HCT116 cells at 10 uM after 48 hrs by SRB assay relative to control. As to conditions: HCT-116, 48 h, read-out: GI. In kind it is functional. Put shortly:
as §1

Test [4] concerns MCF7. As to the kind of experiment: Growth inhibition of human MCF7 cells at 10 uM after 48 hrs by SRB assay relative to control. In kind it is functional. As to conditions: MCF7, 48 h, read-out: GI. Summed up:
as §1

The subject of test [5] is MIA PaCa-2. As to the kind of experiment: Growth inhibition of human MIAPaCa2 at 10 uM after 48 hrs by SRB assay relative to control. In kind it is functional. The following applies: MIA PaCa-2, 48 h, read-out: GI. Summed up:
as §1

The test system of test [6] is A549. As to the kind of experiment: Cytotoxicity against human A549 cells assessed as reduction in cell viability after 48 hrs by SRB assay. In kind it is functional, cell-based. As to conditions: A549, 48 h. Put shortly: (§2)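 SRB assay. Compounds active at 10 µM in the primary screen were retested at 1, 2.5 and 5 µM, and IC50 was calculated from these concentrations. The normal breast epithelial line fR2 was tested alongside the cancer lines.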

Test [7] deals with PC-3. The test is described as follows: Cytotoxicity against human PC3 cells assessed as reduction in cell viability after 48 hrs by SRB assay. The test is classed as functional, cell-based. The following applies: PC-3, 48 h. Summed up:
as §2

In test [8] the test system is HCT-116. As to the kind of experiment: Cytotoxicity against human HCT116 cells assessed as reduction in cell viability after 48 hrs by SRB assay. The following applies: HCT-116, 48 h. In kind it is functional, cell-based. Summed up: as §2
The test system of test [9] is MCF7. The test is described as follows: Cytotoxicity against human MCF7 cells assessed as reduction in cell viability after 48 hrs by SRB assay. In kind it is functional, cell-based. The following applies: MCF7, 48 h. Put shortly: as §2
Test [10] concerns MIA PaCa-2. As to the kind of experiment: Cytotoxicity against human MIAPaCa2 cells assessed as reduction in cell viability after 48 hrs by SRB assay. In kind it is functional, cell-based. The following applies: MIA PaCa-2, 48 h. Summed up:
as §2

Test [11] in a line: Cytotoxicity against human FR2 cells assessed as reduction in cell viability after 48 hrs by SRB assay. The test is classed as cell-based. The following applies: FR2, 48 h. Summed up:
as §2

Test [12] can be described thus: Selectivity index, ratio of IC50 for human FR2 cells to IC50 for human A549 cells. The test is classed as functional. Put shortly: (§3)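 Selectivity index is the IC50 in normal breast epithelial fR2 cells divided by the IC50 in each cancer line. All IC50 values come from the SRB assay.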
Test [13] in a line: Selectivity index, ratio of IC50 for human FR2 cells to IC50 for human HCT116 cells. The test is classed as functional. Put shortly:
as §3

Test [14] is described as follows: Selectivity index, ratio of IC50 for human FR2 cells to IC50 for human MCF7 cells. In kind it is functional. Summed up:
as §3

A short description of test [15]: Selectivity index, ratio of IC50 for human FR2 cells to IC50 for human MIAPaCa2 cells. In kind it is functional. Summed up:
as §3

The nature of test [16]: Selectivity index, ratio of IC50 for human FR2 cells to IC50 for human PC3 cells. In kind it is functional. Put shortly:
as §3

`C=C(C)[C@@H]1CC[C@]2(C(=O)O)CC[C@]3(C)[C@H](CC[C@@H]4[C@@]5(C)C/C(=C\c6ccc([N+](=O)[O-])cc6)C(=O)C(C)(C)[C@@H]5CC[C@]43C)[C@@H]12`: the inhibition of growth at 10 µM in [1] was 82%; in test [2], 37%; in test [3], 75%; in test [4] it was 83%; in [5] it was 61%. For the same compound, the concentration for half-maximal inhibition (IC50) in [6] is 1.5 µM; in [7] it was over 10 µM; in test [8], 1.4 µM; in test [9] it was 3.1 µM; in test [10], 6.5 µM; in test [11], 14 µM. Also, the “Ratio IC50” value is given as 9.353 in test [12], 10.02 in test [13], 4.525 in test [14] and 2.158 in [15].
Regarding `C=C(C)[C@@H]1CC[C@]2(C(=O)O)CC[C@]3(C)[C@H](CC[C@@H]4[C@@]5(C)C/C(=C\c6ccc(F)cc6)[C@H](O)C(C)(C)[C@@H]5CC[C@]43C)[C@@H]12`, the inhibition of growth at 10 µM came to 59% in test [1]; 48% in test [2]; 67% in test [3]; 77% in test [4]; 78% in [5]. The half-inhibitory concentration (IC50) in test [6] is 4 µM; in test [7], over 10 µM; in test [8] it was 1.5 µM; in test [9] it was 1.18 µM; in test [10] it was 1.21 µM; in test [11], 14.4 µM. Further, the “Ratio IC50” value in test [12] is reported as 3.6; in test [13] it was 9.62; in test [14], 12.22; in [15] it was 8.702.
With `C=C(C)[C@@H]1CC[C@]2(C(=O)O)CC[C@]3(C)[C@H](CC[C@@H]4[C@@]5(C)C/C(=C/C=C/c6ccccc6)C(=O)C(C)(C)[C@@H]5CC[C@]43C)[C@@H]12`, the inhibition of growth at 10 µM came to 93% in [1]; 71% in test [2]; 66% in [3]; 84% in [4]; 48% in [5]. The IC50 in test [6] is 3.4 µM; in test [7], 7.8 µM; in [8], 5.8 µM; in test [9], 7.2 µM; in test [10], over 10 µM; in test [11], 13.1 µM. For the same compound, the “Ratio IC50” value in test [12] is recorded as 3.864; in test [16], 1.684; in [13], 2.265; in [14] it was 1.825.
With `C=C(C)[C@@H]1CC[C@]2(C(=O)O)CC[C@]3(C)[C@H](CC[C@@H]4[C@@]5(C)C/C(=C\c6cccc7ccccc67)[C@H](O)C(C)(C)[C@@H]5CC[C@]43C)[C@@H]12`, the inhibition of growth at 10 µM came to 36% in test [1]; 36% in test [2]; 55% in test [3]; 64% in test [4]; 62% in test [5]. The IC50 in [6] was over 10 µM; in test [7] it was over 10 µM; in test [8], 3.6 µM; in test [9], 7.5 µM; in [10], 7.09 µM; in test [11], 10 µM. Also, the results for the “Ratio IC50” value in test [13], in test [14] and in test [15] were 2.788, 1.338 and 1.416, respectively.
As to `C=C(C)[C@@H]1CC[C@]2(C(=O)O)CC[C@]3(C)[C@H](CC[C@@H]4[C@@]5(C)C/C(=C\c6cccc(Br)c6)C(=O)C(C)(C)[C@@H]5CC[C@]43C)[C@@H]12`, the inhibition of growth at 10 µM was 71% in test [1]; 56% in test [2]; 57% in [3]; 56% in test [4]; 35% in [5]. The IC50 in [6] is 3.04 µM; in [7], 8.7 µM; in test [8], 4.9 µM; in [9] it was 5.2 µM; in test [10], over 10 µM; in test [11], 16.9 µM. Also, the “Ratio IC50” value in [12] was found to be 5.55; in test [16] it was 1.94; in test [13], 3.44; in test [14], 3.25.
As for `C=C(C)[C@@H]1CC[C@]2(C(=O)O)CC[C@]3(C)[C@H](CC[C@@H]4[C@@]5(C)C/C(=C\c6ccc(Br)cc6)[C@H](O)C(C)(C)[C@@H]5CC[C@]43C)[C@@H]12`, the inhibition of growth at 10 µM in test [1] was 80%; in test [2], 48%; in test [3], 66%; in test [4] it was 64%; in test [5], 48%. Moreover, the 50% inhibitory concentration (IC50) in test [6] is 1.8 µM; in [7], 8.2 µM; in test [8] it was 5.7 µM; in test [9], 8.1 µM; in [10], over 10 µM; in [11], 35.3 µM. For the same compound, the “Ratio IC50” value in test [12] was 19.63; in test [16], 4.3; in [13], 6.2; in test [14], 4.36.
Take `C=C(C)[C@@H]1CC[C@]2(C(=O)O)CC[C@]3(C)[C@H](CC[C@@H]4[C@@]5(C)C/C(=C\c6cc(Br)ccc6OC)C(=O)C(C)(C)[C@@H]5CC[C@]43C)[C@@H]12`: the inhibition of growth at 10 µM amounted to 88% in test [1]; 81% in [2]; 92% in test [3]; 85% in [4]; 28% in [5]. Besides, the IC50 in [6] is 1.7 µM; in test [7] it was 7.1 µM; in test [8], 4.7 µM; in [9], 6.3 µM; in test [10], over 10 µM; in test [11], 13.1 µM. Also, the “Ratio IC50” value was 7.705 in [12], 1.854 in [16], 2.802 in [13] and 2.09 in test [14].
`C=C(C)[C@@H]1CC[C@]2(C(=O)O)CC[C@]3(C)[C@H](CC[C@@H]4[C@@]5(C)C/C(=C\c6ccccc6Br)[C@H](O)C(C)(C)[C@@H]5CC[C@]43C)[C@@H]12`: the inhibition of growth at 10 µM in [1] is 47%; in [2], 19%; in test [3] it was 43%; in test [4], 57%; in test [5] it was 49%. Besides, the half-inhibitory concentration (IC50) in test [6] is over 10 µM; in test [7] it was over 10 µM; in test [8], over 10 µM; in test [9], 8.2 µM; in test [10], 9.6 µM; in test [11] it was 21.7 µM. In addition, the “Ratio IC50” value in test [14] is 2.642; in test [15] it was 2.257.

For orientation: IC50 means the point on the concentration scale where inhibition reaches its midpoint.
